# Legend:
# [1] = molecular target: T1, Scm-like with four MBT domains protein 1 (Homo sapiens, UniProt Q9UHJ3); assay: Inhibition of SFMBT1 (unknown origin) after 30 mins by AlphaScreen assay
# T1 sequence (Q9UHJ3 whole entry): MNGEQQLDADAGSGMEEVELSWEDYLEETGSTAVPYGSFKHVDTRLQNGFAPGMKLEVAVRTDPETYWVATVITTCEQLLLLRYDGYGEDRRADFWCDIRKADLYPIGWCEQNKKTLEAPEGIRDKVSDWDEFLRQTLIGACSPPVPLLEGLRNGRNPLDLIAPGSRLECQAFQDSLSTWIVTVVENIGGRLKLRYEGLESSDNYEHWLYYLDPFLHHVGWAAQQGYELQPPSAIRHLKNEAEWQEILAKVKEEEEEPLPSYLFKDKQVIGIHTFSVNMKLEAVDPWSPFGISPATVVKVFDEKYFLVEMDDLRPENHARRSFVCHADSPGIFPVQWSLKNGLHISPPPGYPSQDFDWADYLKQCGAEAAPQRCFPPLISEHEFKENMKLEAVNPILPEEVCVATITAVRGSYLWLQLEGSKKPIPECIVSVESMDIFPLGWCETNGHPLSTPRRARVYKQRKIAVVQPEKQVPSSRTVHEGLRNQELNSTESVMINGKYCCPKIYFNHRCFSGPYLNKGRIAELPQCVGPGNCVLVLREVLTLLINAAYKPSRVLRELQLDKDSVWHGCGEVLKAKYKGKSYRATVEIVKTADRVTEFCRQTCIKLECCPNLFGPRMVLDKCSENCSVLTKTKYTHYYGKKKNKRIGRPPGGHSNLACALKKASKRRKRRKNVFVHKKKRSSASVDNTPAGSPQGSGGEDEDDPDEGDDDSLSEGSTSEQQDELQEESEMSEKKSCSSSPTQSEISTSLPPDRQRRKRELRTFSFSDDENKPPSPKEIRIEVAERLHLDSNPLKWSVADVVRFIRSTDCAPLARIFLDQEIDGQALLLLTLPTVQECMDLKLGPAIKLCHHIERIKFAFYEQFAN
# Outline: (§1)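 AlphaScreen competition with histone peptide. Compounds in 3-fold, 10-point dilutions, top 10 or 30 μM; buffer 20 mM Tris pH 8.0, 25 mM NaCl, 2 mM DTT, 0.05% Tween-20. Protein-peptide mix 30 min RT, then streptavidin donor plus nickel-chelate acceptor beads (GST acceptor beads for GST-tagged PHF23, JARID1A) 30 min RT dark. […] Protein-free His6-biotin peptide counterscreen.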
# [2] = molecular target: T2, E3 ubiquitin-protein ligase UHRF1 (Homo sapiens, UniProt Q96T88); assay: Inhibition of UHRF1 (unknown origin) after 30 mins by AlphaScreen assay; outline: as §1
# T2 sequence (Q96T88 whole entry): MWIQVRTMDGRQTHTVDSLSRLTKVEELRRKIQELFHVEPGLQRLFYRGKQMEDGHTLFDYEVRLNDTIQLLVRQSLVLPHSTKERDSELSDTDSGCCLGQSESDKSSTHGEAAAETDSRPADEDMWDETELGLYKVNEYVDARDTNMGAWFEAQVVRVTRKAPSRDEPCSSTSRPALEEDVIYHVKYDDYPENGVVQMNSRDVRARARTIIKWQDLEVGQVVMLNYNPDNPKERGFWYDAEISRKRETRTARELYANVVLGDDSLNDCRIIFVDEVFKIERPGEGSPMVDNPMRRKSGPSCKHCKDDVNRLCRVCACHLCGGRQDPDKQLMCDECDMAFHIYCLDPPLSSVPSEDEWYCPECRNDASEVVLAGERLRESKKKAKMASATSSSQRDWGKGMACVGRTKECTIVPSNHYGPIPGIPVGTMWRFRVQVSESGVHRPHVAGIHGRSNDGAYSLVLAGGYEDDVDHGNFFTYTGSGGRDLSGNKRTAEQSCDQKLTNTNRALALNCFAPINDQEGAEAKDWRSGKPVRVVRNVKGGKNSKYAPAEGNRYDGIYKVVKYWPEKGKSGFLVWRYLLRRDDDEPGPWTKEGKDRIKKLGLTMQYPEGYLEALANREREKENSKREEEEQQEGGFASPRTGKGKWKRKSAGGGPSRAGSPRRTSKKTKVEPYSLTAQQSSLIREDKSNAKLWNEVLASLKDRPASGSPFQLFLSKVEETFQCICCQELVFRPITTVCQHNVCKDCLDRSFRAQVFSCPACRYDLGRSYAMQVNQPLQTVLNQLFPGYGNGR
# [3] = molecular target: PHD finger protein 23 (Homo sapiens, UniProt Q9BUL5); assay: Inhibition of PHF23 (unknown origin) after 30 mins by AlphaScreen assay
# Outline: (§2)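 AlphaScreen competition with histone peptide. Compounds in 3-fold, 10-point dilutions, top 10 or 30 μM; buffer 20 mM Tris pH 8.0, 25 mM NaCl, 2 mM DTT, 0.05% Tween-20. Protein-peptide mix 30 min RT, then streptavidin donor plus nickel-chelate acceptor beads (GST acceptor beads for GST-tagged PHF23, JARID1A) 30 min RT dark. Protein-free His6-biotin peptide counterscreen.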
# [4] = molecular target: MBT domain-containing protein 1 (Homo sapiens, UniProt Q05BQ5); assay: Inhibition of MBTD1 (unknown origin) after 30 mins by AlphaScreen assay; outline: as §2
# Sequence of MBT domain-containing protein 1 (Q05BQ5 whole entry, the tested form may be a part): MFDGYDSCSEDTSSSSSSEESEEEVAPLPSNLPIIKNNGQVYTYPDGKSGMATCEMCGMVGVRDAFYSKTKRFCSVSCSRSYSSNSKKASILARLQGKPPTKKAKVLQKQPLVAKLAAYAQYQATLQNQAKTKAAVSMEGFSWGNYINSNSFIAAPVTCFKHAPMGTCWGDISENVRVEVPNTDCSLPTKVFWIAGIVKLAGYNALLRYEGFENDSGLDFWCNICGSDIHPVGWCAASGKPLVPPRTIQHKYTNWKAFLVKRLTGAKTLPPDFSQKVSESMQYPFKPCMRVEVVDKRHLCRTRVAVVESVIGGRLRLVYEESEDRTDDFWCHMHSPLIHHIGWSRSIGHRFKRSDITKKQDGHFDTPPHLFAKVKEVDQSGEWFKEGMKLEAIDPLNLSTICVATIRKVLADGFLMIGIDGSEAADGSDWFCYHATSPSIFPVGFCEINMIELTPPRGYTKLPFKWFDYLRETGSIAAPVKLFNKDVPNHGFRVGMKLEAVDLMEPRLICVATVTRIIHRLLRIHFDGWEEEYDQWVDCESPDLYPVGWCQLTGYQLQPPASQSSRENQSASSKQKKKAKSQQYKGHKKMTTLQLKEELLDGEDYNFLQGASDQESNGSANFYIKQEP
# Sequence of PHD finger protein 23 (Q9BUL5 whole entry): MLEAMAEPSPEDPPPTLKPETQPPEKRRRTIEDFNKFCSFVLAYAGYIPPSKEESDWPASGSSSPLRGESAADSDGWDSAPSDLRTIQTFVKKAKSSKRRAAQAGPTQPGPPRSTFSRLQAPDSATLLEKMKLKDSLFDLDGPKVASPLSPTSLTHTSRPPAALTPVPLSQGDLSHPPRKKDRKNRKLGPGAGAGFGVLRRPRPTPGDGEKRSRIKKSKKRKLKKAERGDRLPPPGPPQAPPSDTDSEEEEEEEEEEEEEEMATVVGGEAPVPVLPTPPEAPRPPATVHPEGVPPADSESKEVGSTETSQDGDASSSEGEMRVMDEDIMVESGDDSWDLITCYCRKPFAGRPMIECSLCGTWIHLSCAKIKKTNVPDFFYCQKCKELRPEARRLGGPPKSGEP
SMILES,IC50 [1],IC50 [2],IC50 [3],IC50 [4]
O=C(c1ccc(C(=O)N2CCC(N3CCCC3)CC2)s1)N1CCC(N2CCCC2)CC1,> 10 µM,> 10 µM,> 10 µM,> 10 µM
CN(C)C1CCN(C(=O)c2ccc(C(=O)N3CCC(N4CCCC4)CC3)cc2)CC1,> 10 µM,> 10 µM,> 10 µM,> 10 µM
CN(C)C1CCN(C(=O)c2ccc(C(=O)N3CCC(N(C)C)CC3)cc2)CC1,> 10 µM,> 10 µM,> 10 µM,> 10 µM
O=C(c1ccc(C(=O)N2CCC(N3CCCC3)CC2)c(-c2ccccc2)c1)N1CCC(N2CCCC2)CC1,> 10 µM,> 10 µM,> 10 µM,> 10 µM
CCN1Cc2ccc(NC(=O)c3ccc(C(=O)N4CCC(C5CCCN5)CC4)cc3)cc2C1 (stereo not drawn),> 10 µM,> 10 µM,> 10 µM,> 10 µM
O=C(c1ccc(C(=O)N2CCC(N3CCCC3)CC2)c(Oc2ccccc2)c1)N1CCC(N2CCCC2)CC1,> 10 µM,> 10 µM,> 10 µM,9.3 µM
O=C(c1ccc(C(=O)N2CCC(N3CCCC3)CC2)c2ccccc12)N1CCC(N2CCCC2)CC1,> 10 µM,> 10 µM,> 10 µM,5.7 µM
O=C(c1ccc(C(=O)N2CC3CCC(C2)C3N2CCCC2)cc1)N1CCC(N2CCCC2)CC1 (stereo not drawn),> 10 µM,> 10 µM,> 10 µM,> 10 µM
O=C(NCCCN1CCCC1)c1ccc(C(=O)N2CCC(N3CCCC3)CC2)cc1,> 10 µM,> 10 µM,> 10 µM,> 10 µM

# Other lines, results leading:
IC50 [1],IC50 [2],IC50 [3],IC50 [4],SMILES
> 10 µM,> 10 µM,> 10 µM,4.9 µM,O=C(c1ccc(C(=O)N2CCC(N3CCCCC3)CC2)cc1)N1CCC(N2CCCCC2)CC1
> 10 µM,> 10 µM,> 10 µM,> 10 µM,O=C(c1ccc(C(=O)N2CCC(N3CCCC3)C2)cc1)N1CCC(N2CCCC2)CC1 (stereo not drawn)
> 10 µM,> 10 µM,> 10 µM,> 10 µM,O=C(c1ccc(C(=O)N2CCC(N3CCC3)CC2)cc1)N1CCC(N2CCC2)CC1
> 10 µM,> 10 µM,> 10 µM,5.4 µM,O=C(c1ccc(S(=O)(=O)N2CCC(N3CCCC3)CC2)cc1)N1CCC(N2CCCC2)CC1
> 10 µM,> 10 µM,> 10 µM,> 10 µM,O=C(c1ccc(C(=O)N2CCCC(N3CCCC3)CC2)cc1)N1CCCC(N2CCCC2)CC1 (stereo not drawn)
> 10 µM,> 10 µM,> 10 µM,> 10 µM,O=C(c1ccc2cc(C(=O)N3CCC(N4CCCC4)CC3)ccc2c1)N1CCC(N2CCCC2)CC1
> 10 µM,> 10 µM,> 10 µM,> 10 µM,O=C(c1ccccc1C(=O)N1CCC(N2CCCC2)CC1)N1CCC(N2CCCC2)CC1
> 10 µM,> 10 µM,> 10 µM,> 10 µM,O=C(c1ccc(C(=O)N2CCC(N3CCCC3)CC2)cc1)N1CCCC(N2CCCC2)CC1 (stereo not drawn)

# Source: ChEMBL document CHEMBL2424619, “Small-molecule ligands of methyl-lysine binding proteins: optimization of selectivity for L3MBTL3” (J Med Chem, 2013)
